Shown are actives, neighbours in structure and some others; about 2% of the full set was active somewhere.
ARFGAP1 inhibitor – inhibitors of rat ARFGAP1 | Q62848 | Arfgap1-stimulated ARF1 GTP hydrolysis, GDP FP detection | inhibition, % at 16.5 µM | 360,000 tested, 0.26% active | AID 651572;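 active = inhibition above a per-plate limit, mean inhibition of low control wells plus 3 SD, cut at about 25% in these data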;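 note: 0% = DMSO wells with enzyme and 100% = wells lacking Arfgap1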
Target sequence (Q62848 1-136 limits assumed): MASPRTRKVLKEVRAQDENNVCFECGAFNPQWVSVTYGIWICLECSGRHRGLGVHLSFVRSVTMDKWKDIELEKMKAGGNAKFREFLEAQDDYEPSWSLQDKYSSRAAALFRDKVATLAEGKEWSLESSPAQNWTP
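Material: rat Arfgap1 GAP domain (His6, aa 1-136), purified enzyme. Also added: human ARF1(Δ1-17)-GTP substrate. Compound dosing: 16.5 µM single point, 1.26% DMSO. Timing: enzyme reaction 120 min at 25 °C after 20 min preincubation. Signal: GDP detection by fluorescence polarization. Read-out basis: percent inhibition of GAP-stimulated GDP formation, scaled between DMSO and no-Arfgap1 medians.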
ASAP1 GAP inh – inhibitors of human ASAP1 ArfGAP activity; Q9ULH1; ASAP1-stimulated ARF1 GTP hydrolysis, GDP FP detection; AID 624377; inhibition, % at 16.5 µM; 360,000 tested, 0.19% active; in the data active = inhibition above about 25%;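 note: 0% = vehicle with enzyme and substrate and 100% = no enzyme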
MBD2 inh – blocks human MBD2 binding to methylated DNA; Q9UBB5; TR-FRET, MBD2 binding to methylated oligonucleotide; inhibition, % at 4.4 µM; 370,000 tested, 0.31% active; in the data active = inhibition above about 13%
Target sequence (Q9UBB5 whole entry, looked up): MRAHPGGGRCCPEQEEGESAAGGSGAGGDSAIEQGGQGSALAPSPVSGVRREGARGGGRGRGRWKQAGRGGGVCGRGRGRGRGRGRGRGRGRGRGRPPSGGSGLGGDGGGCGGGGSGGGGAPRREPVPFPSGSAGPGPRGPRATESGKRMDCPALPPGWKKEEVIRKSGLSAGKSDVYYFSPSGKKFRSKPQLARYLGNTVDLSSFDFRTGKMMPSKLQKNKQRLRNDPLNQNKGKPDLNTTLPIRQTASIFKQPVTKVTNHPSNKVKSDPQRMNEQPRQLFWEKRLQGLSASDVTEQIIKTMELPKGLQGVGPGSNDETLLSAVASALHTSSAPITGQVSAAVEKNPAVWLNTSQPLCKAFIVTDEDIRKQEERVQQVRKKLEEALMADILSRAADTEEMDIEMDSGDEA
LEDGF integ inh – blocks HIV-1 LEDGF/p75-dependent DNA integration; inhibition, % at 3.7 µM; TR-FRET IN-LEDGF/p75 DNA integration, Eu/Cy5; 370,000 tested, 0.64% active;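 active = inhibition above the screen-wide mean plus 3 SD, cut at about 13% in these data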;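 note: signal is the Cy5 over europium emission ratio at 671 and 618 nm; 0% = plate median of compound wells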
UHRF1 MBD2 ctr – human UHRF1 methylated DNA binding inhibitors; Q96T88; UHRF1 binding to methylated oligo, TR-FRET; inhibition, % at 4.4 µM; 370,000 tested, 0.75% active;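 note: UHRF1 SRA domain binding a hemimethylated CpG hairpin DNA probe; 0% = median of test compound wells and 100% = reference inhibitor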
TCR-CD3 inh – inhibitors of human TCR-CD3 interaction. TAMRA-labeled TCR probe fluorescence, biochemical. 360,000 tested, 0.37% active. inhibition, % at 9.4 µM; in the data active = inhibition above about 19%;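 note: recombinant mutant TCR 2C K166C tagged with TAMRA read by polarization; 0% = receptor in buffer alone and 100% = receptor with positive control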
UHRF1 DNA bind – inhibits human UHRF1 binding to methylated oligonucleotide, MBD2 counter-screen. 1,000 tested, 25% active. TR-FRET. inhibition, % at 4.4 µM. shares compounds with MBD2 inh;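 note: UHRF1 SRA domain binding a labeled hemimethylated CpG hairpin DNA; 0% = vehicle only and 100% = reference inhibitor with vehicle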
MBD2 confirm – MBD2-DBD methyl-DNA binding inhibition, TR-FRET confirmation; shares compounds with MBD2 inh; TR-FRET MBD2-DBD binding to methylated oligonucleotide; inhibition, % at 4.4 µM; 1,000 tested, 26% active; in the data active = inhibition above about 14%
* marks the source's active call; other numbers are inactive results. Cut-off read from the data, not from the text of the source, unless noted: active = inhibition above about 21%; inactive = the rest.

How did CCOc1ccc(OCCOC(=O)CN2C(=O)NC3(CCCC3)C2=O)cc1 do in these assays?
ARFGAP1 inhibitor: -1.5; ASAP1 GAP inh: 16.7; MBD2 inh: 7.5; LEDGF integ inh: 0.3; UHRF1 MBD2 ctr: 2.4; TCR-CD3 inh: 3.7

How did CCOC(=O)C1=NN(C(C)=O)C2(CC(=O)N(c3cccc(C)c3)C2=O)C1 (stereo not given) do in these assays?
ARFGAP1 inhibitor: 7.0; ASAP1 GAP inh: -4.5; MBD2 inh: 18.9*; LEDGF integ inh: -1.9; UHRF1 MBD2 ctr: -0.2; TCR-CD3 inh: 4.6; UHRF1 DNA bind: 7.4; MBD2 confirm: 4.5

What do the screens show for `O=C(c1cccs1)N1C[C@H](O)[C@@H](n2cc(C3CC3)nn2)C[C@@H]1c1ccccc1`?
ARFGAP1 inhibitor: -2.4; ASAP1 GAP inh: -8.9; MBD2 inh: 3.2; LEDGF integ inh: 7.0; UHRF1 MBD2 ctr: 1.2; TCR-CD3 inh: 3.4

Results for CC[N+](CC)(CC)CCCCOc1ccc2c(c1)C(=O)c1cc(OCCCC[N+](CC)(CC)CC)ccc1-2 ?
ARFGAP1 inhibitor: 7.9; ASAP1 GAP inh: -10.1; MBD2 inh: 21.3*; LEDGF integ inh: 1.2; UHRF1 MBD2 ctr: 30.6*; TCR-CD3 inh: -9.2; UHRF1 DNA bind: 49.4*; MBD2 confirm: 31.9*

Results for O=C(Nc1nnc(CCN2CCCCC2)s1)c1ccccc1Cl ?
ARFGAP1 inhibitor: -7.4; ASAP1 GAP inh: -16.4; MBD2 inh: 16.1*; LEDGF integ inh: 3.8; UHRF1 MBD2 ctr: 24.9*; TCR-CD3 inh: -3.2; UHRF1 DNA bind: 6.8; MBD2 confirm: 2.5

How did O=C(COC(=O)c1ccc(O)cc1O)NC1CCCCCC1 do in these assays?
ARFGAP1 inhibitor: -6.5; ASAP1 GAP inh: -2.9; MBD2 inh: 19.5*; LEDGF integ inh: -2.3; UHRF1 MBD2 ctr: -0.6; TCR-CD3 inh: -0.2; UHRF1 DNA bind: 5.1; MBD2 confirm: 3.4

Results for COc1ccc(S(=O)(=O)N2CCOCC2)cc1NS(=O)(=O)/C=C/c1ccccc1 ?
ARFGAP1 inhibitor: -7.1; ASAP1 GAP inh: -30.7; MBD2 inh: 0.5; LEDGF integ inh: -0.2; UHRF1 MBD2 ctr: -0.1; TCR-CD3 inh: -1.9

Results for O=C(N/N=C\c1ccc(F)cc1)c1ccc(F)cc1 ?
ARFGAP1 inhibitor: -0.6; ASAP1 GAP inh: -1.6; MBD2 inh: 3.9; LEDGF integ inh: -3.2; UHRF1 MBD2 ctr: 0.3; TCR-CD3 inh: 5.6

What do the screens show for `Cc1ccc(-c2cc(-c3ccccc3)[nH]c(=S)c2C#N)cc1`?
ARFGAP1 inhibitor: 13.6; ASAP1 GAP inh: -10.0; MBD2 inh: -2.7; LEDGF integ inh: 5.5; UHRF1 MBD2 ctr: 4.3; TCR-CD3 inh: 2.8

What do the screens show for `COC(=O)C1CN(Cc2ccc(OC)cc2)CCS(=O)(=O)N1Cc1ccc(C)cc1` (stereo not given)?
MBD2 inh: 3.1; LEDGF integ inh: -1.6; UHRF1 MBD2 ctr: -0.3

What do the screens show for `COCCNC(=O)c1ccc(N2CC3CC(C2)c2cccc(=O)n2C3)c(NC(=O)c2ccccc2Cl)c1` (stereo not given)?
ARFGAP1 inhibitor: -3.9; ASAP1 GAP inh: -8.4; MBD2 inh: 4.6; LEDGF integ inh: -2.4; UHRF1 MBD2 ctr: 2.6; TCR-CD3 inh: -5.1

Results for O=C(Nc1nnc(SCC(=O)N2CCCCC2)s1)c1c(F)cccc1F ?
ARFGAP1 inhibitor: 0.2; ASAP1 GAP inh: 9.0; MBD2 inh: 32.9*; LEDGF integ inh: 0.2; UHRF1 MBD2 ctr: -2.3; TCR-CD3 inh: 4.1; UHRF1 DNA bind: 6.7; MBD2 confirm: 2.9

Results for CCc1c(C)nc(SCC(=O)Nc2c(C)n(C)n(-c3ccccc3)c2=O)[nH]c1=O ?
ARFGAP1 inhibitor: 16.2; ASAP1 GAP inh: 1.2; MBD2 inh: 19.8*; LEDGF integ inh: 1.6; UHRF1 MBD2 ctr: 0.9; TCR-CD3 inh: 0.2; UHRF1 DNA bind: 6.5; MBD2 confirm: 1.4

How did Cc1ccc(C)c(C(=O)OCC(=O)Nc2cccc(S(=O)(=O)NC3=NCCCCC3)c2)c1 do in these assays?
ARFGAP1 inhibitor: -5.7; ASAP1 GAP inh: 2.6; MBD2 inh: 16.6*; LEDGF integ inh: 1.4; UHRF1 MBD2 ctr: 17.8; TCR-CD3 inh: 7.9; UHRF1 DNA bind: 6.4; MBD2 confirm: 3.1

Source: PubChem (The Scripps Research Institute Molecular Screening Center)
